L929 necroptosis = inhibitors of zVAD-triggered necroptosis, primary screen, L929 cells; actives 0.38% (n = 220,000); L929 zVAD necroptosis rescue, ATP luminescence, 24 h; with zVAD 60 µM; AID 1377, 2008; viability rescue, % at 10 µM;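 active means activation, scaled between plate controls, above about 75%, limit read from the data; inactive means activation under that limit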;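 further: 0% = zVAD with DMSO and 100% = DMSO alone without zVAD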
TNF death inh = inhibitors of TNF-alpha triggered necroptosis, primary screen, cell-based, Jurkat FADD-/-, single concentration. Jurkat FADD-/- TNF necroptosis rescue, ATP luminescence, 24 h; 0 = TNF only, 100 = no-TNF cells. activation (protection from cell death), % at 10 µM. actives 0.068% (n = 220,000);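 active means activation, meaning protection from cell death, of at least 50% relative to plate controls; inactive means activation below 50%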;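 further: necroptosis triggered by 40 ng/mL TNF-alpha added together with compound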
MDM2 E3 inh = MDM2-luciferase reporter signal enhancers, primary screen, MDM2 E3 ligase inhibitor project, cell-based, luminescence, 1536-well; E3 ubiquitin-protein ligase Mdm2 (Homo sapiens), Q00987; cell-based MDM2 ubiquitination luciferase reporter, 2 h; 0 = plate control, 100 = twice control, blank-subtracted; signal enhancement, % at 5 µM; actives 0.11% (n = 210,000); AID 1230, 2008;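 active means signal enhancement of 30% or more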;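 further: luminescence tracks abundance of the self-degrading MDM2-luciferase fusion protein; higher signal means inhibition of MDM2 E3 ligase activity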
Target sequence (Q00987 whole entry, looked up, the tested form may be a part): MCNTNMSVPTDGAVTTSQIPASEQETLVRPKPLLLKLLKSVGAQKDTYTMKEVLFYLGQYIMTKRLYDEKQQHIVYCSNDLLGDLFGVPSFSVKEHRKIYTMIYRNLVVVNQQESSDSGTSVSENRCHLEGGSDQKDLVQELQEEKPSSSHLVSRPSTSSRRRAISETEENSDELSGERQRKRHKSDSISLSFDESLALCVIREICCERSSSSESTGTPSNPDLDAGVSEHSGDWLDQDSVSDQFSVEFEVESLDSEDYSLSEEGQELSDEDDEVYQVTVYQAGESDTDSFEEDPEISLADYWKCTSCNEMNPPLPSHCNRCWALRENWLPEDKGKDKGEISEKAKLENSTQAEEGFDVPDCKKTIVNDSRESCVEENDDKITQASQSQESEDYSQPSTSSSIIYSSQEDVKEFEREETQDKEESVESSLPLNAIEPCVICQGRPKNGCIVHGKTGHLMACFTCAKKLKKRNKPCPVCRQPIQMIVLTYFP
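Assay system: stable mammalian line carrying autodegrading MDM2–luciferase fusion reporter; Input: 2000 cells in each well; Compound dosing: single-point 5 µM; Schedule: 2 h compound exposure at 37 °C; Signal: SteadyLite luciferase luminescence after 15 min room-temperature reagent incubation; Evaluation: % luminescence enhancement versus blank-corrected plate control mean; Benchmarks: plate controls and plate blanks.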
Autophagy HCS = autophagy modulators in MEF cells, primary screen, imaging, high-content, MEF GFP-LC3. actives 0.98% (n = 190,000). calls only at 10 µM (by protocol). MEF GFP-LC3 puncta imaging; test concentration mostly 10 µM;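 active means percentage of spot-positive cells more than 3 SD above its plate mean, without a fluorescence outlier flag or 80% toxicity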;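 further: spot-positive cell cutoff set from DMSO-treated cells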
Dynein cargo inh = inhibitors of GR-EGFP nuclear translocation, primary screen, dynein cargo transport inhibitor project, imaging, high-content, 3617.4 mouse cells; z-score, hits read low; AID 1381, 2008; test concentration mostly 20 µM; stimulated with dexamethasone, 1 µM; active compounds read low; actives 0.47% (n = 220,000);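 active means plate z-score of nuclear minus cytoplasmic receptor signal below a set negative limit, without overly bright fluorescence or cell loss, cut at about -3.5 in these data, passing the limit was not always enough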;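 further: z-score of nuclear minus cytoplasmic ring GR-EGFP intensity difference per well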
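Buffer or medium: tet-free, stripped-serum medium; Also added: dexamethasone, 1.0 µM final; Technique: high-content fluorescence imaging after fixation; Times: 48 h induction, 1 h compound, 30 min dex at 37 °C; Read-out: per-cell GR-EGFP intensity, nucleus versus surrounding cytoplasmic ring, well-averaged.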
Dynein inh conf = dynein cargo transport inhibitors, GR-EGFP translocation, confirmation, imaging, high-content imaging, GR-EGFP cells. shares compounds with Dynein cargo inh. actives 69% (n = 1,000). calls only at 20 µM. AID 463116, 2010. 3617.4 GR-EGFP nuclear translocation imaging, dexamethasone-induced;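 active means inhibition of receptor movement into the nucleus at or above a set limit in both runs, with normal cell brightness and cell count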;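 further: dexamethasone at 1 µM final in well for 30 min; nuclear minus cytoplasmic GR-EGFP mean intensity difference in channel 2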
* hit, by the source's call; i = inactive; / = not tested or not shown; + = active, no number. In the library only some 1.8% were active in any assay of this set; here they are far more common.

SMILES	L929 necroptosis	TNF death inh	MDM2 E3 inh	Autophagy HCS	Dynein cargo inh	Dynein inh conf
CP(=O)(O)CCCN	0	0	-13	i	i	/
CCCCCCOc1ccc(CN2CCN(C)CC2)cc1	4	0	-14	+	-0.32	/
C/C=C(\C)C(=O)OC1C(C)=C2C(C1OC(=O)CCCCC)C(C)(OC(C)=O)CC(OC(=O)CCC)C1(O)C2OC(=O)C1(C)O (stereo unspecified)	70	-22	-39	/	-0.94	/
CC(C)c1ccc(N2C(=O)NC(=O)/C(=C/C=C/c3ccco3)C2=O)cc1	0	-14	-5	i	-0.068	/
CCN(CC)c1ccc(N=Cc2c(O)n(-c3ccc(Cl)cc3)c(=O)[nH]c2=O)cc1	0	-5	-6	+	-0.15	/
O=C(Cn1nc(-c2ccc(Cl)cc2)ccc1=O)N1CCC2(CC1)OCCO2	1	0	-40	i	-0.5	/
COC(=O)C[C@]1(C(=O)OC)CN(C#N)N(c2ccc(Cl)cc2)C12c1ccccc1-c1ccccc12	10	-17	/	i	-4.4*	/

High-throughput results as filed in PubChem.
